# From ChEMBL document CHEMBL1811848 (Bioorg Med Chem Lett, 2011)
# Activity calls are given as the source filed them. The calls are words filed in the database; no cut-off is given here.
# What was measured:
# Rattus norvegicus [1] = assay: Toxicity in female Wistar rat assessed as ovary to body weight ratio at 30 mg/kg, po measured after 28 days (reference value: 0.039 +/- 0.005); format: organism-based, Female gonad; design: dose 30 mg/kg, route oral; conditions: in vivo, 672 h
# Rattus norvegicus [2] = assay: Toxicity in male Wistar rat assessed as hemoglobin level at 30 mg/kg, po measured after 28 days (reference value: 13.66 +/- 0.23 g/dl); format: organism-based; design: dose 30 mg/kg, route oral; conditions: in vivo, 672 h
# Rattus norvegicus [3] = assay: Toxicity in male Wistar rat assessed as ALP level at 30 mg/kg, po measured after 28 days (reference value: 243.88 +/- 20.34 U/L); conditions: in vivo, 672 h
# Rattus norvegicus [4] = assay: Toxicity in male Wistar rat assessed as thymus to body weight ratio at 30 mg/kg, po measured after 28 days (reference value: 0.081 +/- 0.013); format: organism-based; design: dose 30 mg/kg, route oral; conditions: in vivo, 672 h
# Rattus norvegicus [5] = assay: Toxicity in male Wistar rat assessed as creatinine level at 30 mg/kg, po measured after 28 days (reference value: 0.47 +/- 0.03 mg/dl); format: organism-based; design: dose 30 mg/kg, route oral; conditions: in vivo, 672 h
# [6] = Cmax in fasting Wistar rat at 30 mg/kg, po; format: ADME, organism-based; design: dose 30 mg/kg, route oral; conditions: in vivo
# Outline: (§1)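 Fasted male Wistar rats received one oral dose of 30 mg/kg. Plasma Cmax, T1/2 and Tmax are reported as mean ± SD of n = 3.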
# Mus musculus [7] = assay: Hypolipidemic activity in db/db mouse assessed as reduction in triglyceride level at 0.03 mg/kg, po; format: functional; design: scale not given: the % may be the effect or the level left
# Rattus norvegicus [8] = assay: Toxicity in male Wistar rat assessed as hemoglobin level at 3 mg/kg, po measured after 28 days (reference value: 13.66 +/- 0.23 g/dl); format: organism-based; design: dose 3 mg/kg, route oral; conditions: in vivo, 672 h
# Mus musculus [9] = assay: Hypolipidemic activity in db/db mouse assessed as reduction in triglyceride level at 0.1 mg/kg, po; format: functional; design: scale not given: the % may be the effect or the level left
# Mus musculus [10] = assay: Hypolipidemic activity in Swiss albino mouse assessed as reduction in triglyceride level at 0.01 mg/kg, po; format: functional; design: scale not given: the % may be the effect or the level left
# Rattus norvegicus [11] = assay: Toxicity in male Wistar rat assessed as glucose level at 30 mg/kg, po measured after 28 days (reference value: 70 +/- 3.49 mg/dl); format: organism-based; design: dose 30 mg/kg, route oral; conditions: in vivo, 672 h
# Rattus norvegicus [12] = assay: Toxicity in male Wistar rat assessed as thymus to body weight ratio at 3 mg/kg, po measured after 28 days (reference value: 0.081+/- 0.013); format: organism-based; design: dose 3 mg/kg, route oral; conditions: in vivo, 672 h
# Rattus norvegicus [13] = assay: Toxicity in female Wistar rat assessed as spleen to body weight ratio at 30 mg/kg, po measured after 28 days (reference value: 0.237 +/- 0.012); format: organism-based; design: dose 30 mg/kg, route oral; conditions: in vivo, 672 h
# [14] = target: T1, Peroxisome proliferator-activated receptor delta (Homo sapiens) (UniProt Q03181); assay: Transactivation of human PPARdelta expressed in human HepG2 cells co-transfected with PPRE3-TK-Luc by luciferase reporter gene assay; format: cell-based
# T1 sequence (whole entry): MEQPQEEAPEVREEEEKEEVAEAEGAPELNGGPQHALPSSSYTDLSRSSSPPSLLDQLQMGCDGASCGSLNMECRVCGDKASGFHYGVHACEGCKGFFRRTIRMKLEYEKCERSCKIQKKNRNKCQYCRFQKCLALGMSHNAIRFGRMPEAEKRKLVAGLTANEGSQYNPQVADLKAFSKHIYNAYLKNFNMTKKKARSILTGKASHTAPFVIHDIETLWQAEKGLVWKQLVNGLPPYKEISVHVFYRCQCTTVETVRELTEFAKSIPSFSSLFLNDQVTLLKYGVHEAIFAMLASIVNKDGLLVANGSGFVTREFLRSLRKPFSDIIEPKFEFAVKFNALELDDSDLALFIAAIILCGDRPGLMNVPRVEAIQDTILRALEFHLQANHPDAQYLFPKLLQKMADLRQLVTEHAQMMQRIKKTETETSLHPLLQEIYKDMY
# Outline: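 HepG2 cells transfected with pSG5 vector carrying hPPARα, hPPARγ or hPPARδ cDNA, co-transfected with PPRE3-TK-luc. Firefly luciferase activity measured with a commercial kit. β-galactosidase activity read on an ELISA reader. Controls: WY14643 (α), rosiglitazone (γ), GW501516 (δ).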
# Rattus norvegicus [15] = assay: Toxicity in female Wistar rat assessed as adrenal to body weight ratio at 3 mg/kg, po measured after 28 days (reference value: 0.028 +/- 0.001); format: organism-based; design: dose 3 mg/kg, route oral; conditions: in vivo, 672 h
# Rattus norvegicus [16] = assay: Toxicity in male Wistar rat assessed as liver to body weight ratio at 3 mg/kg, po measured after 28 days (reference value: 3.257 +/- 0.067); format: organism-based; design: dose 3 mg/kg, route oral; conditions: in vivo, 672 h
# [17] = Half life in fasting Wistar rat at 30 mg/kg, po; format: ADME, organism-based; design: dose 30 mg/kg, route oral; conditions: in vivo; outline: as §1
# Rattus norvegicus [18] = assay: Toxicity in female Wistar rat assessed as creatinine level at 3 mg/kg, po measured after 28 days (reference value: 0.42 +/- 0.04 mg/dl); format: organism-based; design: dose 3 mg/kg, route oral; conditions: in vivo, 672 h
# Rattus norvegicus [19] = assay: Toxicity in female Wistar rat assessed as kidney to body weight ratio at 3 mg/kg, po measured after 28 days (reference value: 0.733 +/- 0.007); format: organism-based; design: dose 3 mg/kg, route oral; conditions: in vivo, 672 h
# Rattus norvegicus [20] = assay: Toxicity in male Wistar rat assessed as kidney to body weight ratio at 3 mg/kg, po measured after 28 days (reference value: 0.745 +/- 0.012); format: organism-based; design: dose 3 mg/kg, route oral; conditions: in vivo, 672 h
# Rattus norvegicus [21] = assay: Toxicity in male Wistar rat assessed as spleen to body weight ratio at 3 mg/kg, po measured after 28 days (reference value: 0.215 +/- 0.007); format: organism-based; design: dose 3 mg/kg, route oral; conditions: in vivo, 672 h
# Rattus norvegicus [22] = assay: Toxicity in male Wistar rat assessed as SGPT level at 30 mg/kg, po measured after 28 days (reference value: 34.24 +/- 2.13 U/L); format: organism-based; design: dose 30 mg/kg, route oral; conditions: in vivo, 672 h
# Rattus norvegicus [23] = assay: Toxicity in male Wistar rat assessed as SGOT level at 3 mg/kg, po measured after 28 days (reference value: 135.14 +/- 6.89 U/L); format: organism-based; design: dose 3 mg/kg, route oral; conditions: in vivo, 672 h
# Mus musculus [24] = assay: Hypolipidemic activity in db/db mouse assessed as reduction in triglyceride level at 0.003 mg/kg, po; format: functional; design: scale not given: the % may be the effect or the level left
# Mus musculus [25] = assay: Hypolipidemic activity in Swiss albino mouse assessed as reduction in triglyceride level at 0.03 mg/kg, po; format: functional; design: scale not given: the % may be the effect or the level left
# Rattus norvegicus [26] = assay: Toxicity in female Wistar rat assessed as ALP level at 30 mg/kg, po measured after 28 days (reference value: 172.38 +/- 7.18 U/L); conditions: in vivo, 672 h
# Mus musculus [27] = assay: Hypolipidemic activity in Swiss albino mouse assessed as reduction in triglyceride level at 0.003 mg/kg, po; format: functional; design: scale not given: the % may be the effect or the level left
# Rattus norvegicus [28] = assay: Toxicity in female Wistar rat assessed as […] level at 3 mg/kg, po measured after 28 days (reference value: 172.38 +/- 7.18 U/L); format: organism-based; design: dose 3 mg/kg, route oral; conditions: in vivo, 672 h
# Rattus norvegicus [29] = assay: Toxicity in female Wistar rat assessed as change in body weight at 30 mg/kg, po measured after 28 days relative to control; format: organism-based; design: dose 30 mg/kg, route oral; conditions: in vivo, 672 h
# Outline: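 Wistar rats received 3 or 30 mg/kg orally for 28 days. Body weight was recorded weekly, and the % change in body weight over the study is tabulated.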
# Mus musculus [30] = species: Mus musculus; assay: Hypolipidemic activity in Swiss albino mouse assessed as reduction in triglyceride level; format: functional
# Rattus norvegicus [31] = assay: Toxicity in female Wistar rat assessed as albumin level at 3 mg/kg, po measured after 28 days (reference value: 3.92 +/- 0.18 g.dl); format: organism-based; design: dose 3 mg/kg, route oral; conditions: in vivo, 672 h
# Rattus norvegicus [32] = assay: Toxicity in female Wistar rat assessed as SGPT level at 3 mg/kg, po measured after 28 days (reference value: 30.44 +/- 1.59 U/L); format: organism-based; design: dose 3 mg/kg, route oral; conditions: in vivo, 672 h
structure (smiles),measurement,setting,value
CCO[C@@H](Cc1ccc(OCCc2nc(-c3ccc(C)s3)oc2C)cc1)C(=O)O,Ratio,Rattus norvegicus [1],0.024
same,Activity,Rattus norvegicus [2],12.46 g/dL
same,Activity,Rattus norvegicus [3],679.13 U/L
same,Ratio,Rattus norvegicus [4],0.075
same,Activity,Rattus norvegicus [5],0.37 mg/dL
same,Cmax,[6],91.7 µg/mL
same,Activity,Mus musculus [7],25.9%
same,Activity,Rattus norvegicus [8],12.2 g/dL
same,Activity,Mus musculus [9],49.4%
same,Activity,Mus musculus [10],61.9%
same,Activity,Rattus norvegicus [11],83.28 mg/dL
same,Ratio,Rattus norvegicus [12],0.089
same,Ratio,Rattus norvegicus [13],0.26
same,Activity,[14],inactive
same,Ratio,Rattus norvegicus [15],0.02
same,Ratio,Rattus norvegicus [16],7.505
same,half-life,[17],7.4 h
same,Activity,Rattus norvegicus [18],0.36 mg/dL
same,Ratio,Rattus norvegicus [19],0.804
same,Ratio,Rattus norvegicus [20],0.807
same,Ratio,Rattus norvegicus [21],0.223
same,Activity,Rattus norvegicus [22],33.03 U/L
same,Activity,Rattus norvegicus [23],193.51 U/L
same,Activity,Mus musculus [24],7.2%
same,Activity,Mus musculus [25],65.6%
same,Activity,Rattus norvegicus [26],248.38 U/L
same,Activity,Mus musculus [27],41.5%
same,Activity,Rattus norvegicus [28],248.13 U/L
same,Activity,Rattus norvegicus [29],21.71%
same,ED50,Mus musculus [30],0.01 mg/kg
same,Activity,Rattus norvegicus [31],4.03 g/dL
same,Activity,Rattus norvegicus [32],22.46 U/L
